# From PubChem
# Shown is part of a subset that was picked to be rich in hits.
# RORa inhibitor: RORA (human) inhibition. P35398. CHO-K1 Gal4-RORA LBD luciferase reporter, luminescence. inhibition, % at 10 µM. hit rate 0.43% among 65,000. AID 561;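 active = inhibition above the mean of all tested compounds plus 3 SD, cut at about 52% in these data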;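 also: 0% = RORA-transfected cells with DMSO and 100% = mock-transfected cells lacking RORA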
# Target sequence (P35398 whole entry, looked up, the tested form may be a part): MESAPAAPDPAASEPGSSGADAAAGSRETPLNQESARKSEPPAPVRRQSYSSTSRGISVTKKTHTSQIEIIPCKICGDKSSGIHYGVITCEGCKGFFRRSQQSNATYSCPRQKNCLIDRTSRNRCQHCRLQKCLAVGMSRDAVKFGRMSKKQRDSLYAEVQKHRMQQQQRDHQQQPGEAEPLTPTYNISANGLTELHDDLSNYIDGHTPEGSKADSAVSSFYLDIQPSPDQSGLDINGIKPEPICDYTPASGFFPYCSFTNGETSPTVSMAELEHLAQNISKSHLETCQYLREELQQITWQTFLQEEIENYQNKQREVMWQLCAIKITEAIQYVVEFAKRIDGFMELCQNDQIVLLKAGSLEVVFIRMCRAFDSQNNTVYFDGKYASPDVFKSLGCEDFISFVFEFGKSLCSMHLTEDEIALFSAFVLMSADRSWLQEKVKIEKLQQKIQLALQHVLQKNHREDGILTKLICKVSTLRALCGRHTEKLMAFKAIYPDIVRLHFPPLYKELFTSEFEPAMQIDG
#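 test system = CHO-K1 Gal4-RORA LBD luciferase reporter cells | dosing = 10 µM single point | times = 20 h compound treatment, 37 °C | signal = luciferase luminescence | read-out = % inhibition of basal luciferase versus +RORA/-RORA DMSO controls | benchmarks = mock-transfected cells as 100%, +RORA DMSO cells as 0% | replicates = tested once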
# Numbers without * were called inactive.
SMILES,RORa inhibitor
CN(C)c1ccc(/C=C/C(O)=C2/C(=O)N(C)C3(C)CC2c2ccccc2O3)cc1 (stereo not drawn),7
O=C(CSCC(=O)NCc1ccco1)NCc1ccco1,8
O=S(=O)(NCC(c1cccnc1)N1CCN(Cc2ccccc2)CC1)c1ccccc1 (stereo not drawn),-4
C=CCSc1nncn1/N=C/c1ccc(OC)cc1,-91
CN1C=CC(=C2C(=O)c3ccccc3C2=O)C=C1,-52
Cn1c(COc2ccc(Cl)cc2)nnc1SCC(=O)NC1CCCCC1,-10
CC(C)c1ccc(NC(=O)CSc2nc3c(c(=O)[nH]2)CCC3)cc1,2
COc1ccc(-c2nnc(SCc3nnc(-c4ccccc4)o3)n2C)cc1OC,-53
CCc1nc(C)cn1S(=O)(=O)c1cc(Br)ccc1OC,10
O=C(COc1ccc(F)cc1)Nc1nccs1,-102
CCOc1ccc(-c2nc(-c3ccccc3)no2)cc1OCC,-49
COC(=O)Cn1ncn2c(cc3oc(C)cc32)c1=O,-34
COc1ccc(-c2nsc3c(N4CCN(S(=O)(=O)c5ccccc5)CC4)ncnc23)cc1,14
Cn1c(SCc2ccc(C#N)cc2Cl)nc2ccccc21,-82
O=C(c1ccccc1)C(CCC(CN1CCOCC1)C(=O)c1ccccc1)CN1CCOCC1 (stereo not drawn),56*
O=C(NCC12CC3CC(CC(C3)C1)C2)c1cc2n(n1)C(C(F)(F)F)CC(c1ccco1)N2 (stereo not drawn),-5
CCCc1ccc(-c2ccc(F)c(N)c2)nc1,69*
COc1cc(OC)cc(-c2cc3nc(C)c(CCC(=O)O)c(C)n3n2)c1,77*
Cc1nn(-c2nc3ccccc3s2)c(N)c1Sc1ccc(F)cc1,-26
COC(=O)c1ccc(NC(=O)C2CCCN(S(=O)(=O)c3cnc[nH]3)C2)cc1 (stereo not drawn),6
O=C(Nc1ccc(Cl)cn1)c1cccc(F)c1,-105
Cc1nc(NC2=NCN(CCc3ccccc3)CN2)nc2ccccc12,22
CCCCC(=O)Nc1ccc(NC(=O)c2cccnc2)cn1,-6
Cc1nc2ncnn2c(C)c1CCC(=O)Nc1ccc(S(=O)(=O)N2CCCCCC2)cc1,-10
CN1CCN(c2ccccc2NC(=O)c2cccc(OCc3ccccc3)c2)CC1,-12
SMILES,RORa inhibitor
CCc1nn2c(=O)cc(N3CCN(c4cc(C)nc5ccccc45)CC3)nc2s1,-1
CN(C)S(=O)(=O)c1ccc(NC(=O)c2ccccn2)cc1,-57
C=CCNC(=O)c1ccccc1NC(=O)c1ccccc1,19
O=c1c2ccccc2nc2sc3ccccc3n12,-60
C=CS(=O)(=O)c1ccc(Oc2ccc(S(=O)(=O)C=C)cc2)cc1,94*
O=C(Nc1ccc(Cl)cc1)c1ccc2c(c1)OCO2,-9
Cc1ccc(-c2nnc(SCC(=O)Nc3ccccc3F)o2)cc1,63*
CCOC(=O)c1cnn2c(C)cc(-c3ccccc3)nc12,-43
O=C(CN(C1CCCCC1)S(=O)(=O)c1ccc(Cl)cc1)NCCCO,16
CCOC(=O)c1cccc(NC(=O)C(NS(=O)(=O)c2ccc3c(c2)CCN3C(C)=O)C(C)C)c1 (stereo not drawn),21
Cc1cc(NC(=O)C2CCN(S(=O)(=O)Cc3ccccc3)CC2)ccc1-n1cnnn1,0
CCOc1ccc(-c2nnc3ccc(SCc4ccc(C(=O)OC)o4)nn23)cc1,-5
CCOc1ccc(S(=O)(=O)n2cnc3cc(C)c(C)cc32)cc1,66*
CCOc1ccc(-c2nnc(SCC(=O)N3CCN(c4ccccc4)CC3)o2)cc1,-8
CCOc1ccc(OCC(=O)Nc2ccc(S(=O)(=O)Nc3cc(C)nc(C)n3)cc2)cc1,-5
Cc1cc(C)c(-c2cc(C(F)(F)F)no2)c(=O)[nH]1,9
CCOC(=O)Cn1c(CCC(=O)O)ccc1-c1ccc(F)cc1,17
COc1ccccc1-c1nnc2sc(-c3ccc(N(C)C)cc3)nn12,57*
CCCn1c(C)cc(C(=O)CN2C(=O)c3ccccc3C2=O)c1C,-55
O=C(NCC1CCCO1)c1ccc2nc(N3CCCCC3)sc2c1 (stereo not drawn),-59
O=C(NCCOc1ccccc1)c1ccc2c(c1)OCO2,63*
O=C(CN(Cc1ccco1)S(=O)(=O)c1cccs1)Nc1ccccc1C(F)(F)F,-9
CC1(C)CC(=O)C2=C(C1)Oc1nc3ccccc3cc1C2C(C#N)C#N (stereo not drawn),72*
Cc1ccc(-c2ccc(/C=N/c3ncn[nH]3)o2)cc1Cl,-5
Nc1nnnn1/N=C/C(Br)=C/c1ccccc1,77*
SMILES,RORa inhibitor
CCCCOc1ccc(S(=O)(=O)N2CCCCCC2)cc1,-12
CN(C)c1ccc(-c2nc3ccccc3n2C)cc1,62*
Cn1c(-c2ccc3c(c2)OCO3)cnc1NC(=O)CCC(=O)NCCc1ccccc1,24
COc1ccc(C(=O)Nn2c(SCC(=O)NCc3ccco3)nc3ccccc3c2=O)cc1,59*
COC(=O)c1ccc(Oc2cc(C)nc(SC)n2)cc1,-58
CCOC(=O)CS(=O)(=O)c1nc(-c2ccccc2)cc(C(F)(F)F)n1,60*
Nc1c(Br)cc2oc(-c3ccccc3)nc2c1Br,-52
COc1cc(-c2nnc(SCC(=O)N(Cc3ccccc3)C(C)(C)C)o2)cc(OC)c1OC,-14
CCOC(=O)N1CCN(C(=O)C(c2ccccc2)c2ccccc2)CC1,1
COc1ccc(CNC(=O)CCCCCn2c(SCC#N)nc3cc4c(cc3c2=O)OCO4)cc1,-16
CS(=O)(=O)c1nc(-c2ccco2)cc(C(F)(F)F)n1,54*
COc1ccc(-c2nc(CSCC(=O)NCc3ccco3)c(C)o2)cc1,72*
c1ccc(-c2noc(-c3cccc4ccccc34)n2)cc1,-61
CCn1c(SCC(=O)c2c(N)n(C)c(=O)n(C)c2=O)nc2sc(C)c(C)c2c1=O,13
CC(CCc1ccccc1)NC(=O)c1cc2sccc2n1C (stereo not drawn),-12
COc1cccc(-c2noc(-c3cccs3)n2)c1,-66
O=S(=O)(NCCOC12CC3CC(CC(C3)C1)C2)c1cccc2nsnc12,23
CCC(C(=O)Nc1ccccc1OC)n1c(C(=O)OC)cc2ccsc21 (stereo not drawn),5
CC(=O)Nc1nc2cc3c(cc2s1)OCO3,-72
Nc1nsc2ccccc12,42
COc1cc2c(cc1OC)CN(C(=O)COc1ccc(C)c(C)c1)CC2,-23
Cc1csc(NC(=O)CSc2nnc(-c3ccoc3C)o2)n1,-61
CCc1ccc(-n2c(O)cnc2Nc2nc(C)cc(C)n2)cc1,-4
CSc1ccc(/C=N/n2nnnc2N)cc1,-51
O=C(Nc1ccc(-c2noc(CCc3ccccc3)n2)cc1)c1ccco1,-72
SMILES,RORa inhibitor
COc1cccc(Cn2c(NCc3ccco3)nc3c2c(=O)n(C)c(=O)n3C)c1,62*
c1ccc(N2CCN(c3ccccc3)C2c2cccs2)cc1,-58
Cc1ccc(-c2nc3nc4ccccc4nc3n2Cc2ccco2)cc1,68*
CC(=O)c1c(C)[nH]c(C(=O)OCCCCN2C(=O)c3ccccc3C2=O)c1C,78*
CCc1c(C)nc2cc(-c3ccc(OC)cc3)[nH]n2c1=O,-58
Cc1noc(/C=C/N(C)C)c1S(=O)(=O)N1CCc2ccccc21,3
CN(C)C(=O)CCc1nc(-c2ccc(C(C)(C)C)cc2)no1,82*
CCN(CC)c1ccc(-c2nc3cnccc3n2C)cc1,-67
CCC(NC(=O)Nc1ncccc1C)(C(F)(F)F)C(F)(F)F,2
CCN(CC)c1ccc2c(C)c(CN3CCOCC3)c(=O)oc2c1,2
